Measured values from ChEMBL document CHEMBL4699667, “Discovery of the Potent, Selective, Orally Available CXCR7 Antagonist ACT-1004-1239” (J Med Chem, 2020).
Converted amounts (≈) assume the structure as drawn.

What was measured:
[1] = Solubility in FaSSIF-V1 medium; assay type: physicochemical
[2] = Solubility in FeSSIF-V1 medium; assay type: physicochemical
[3] = Aqueous solubility at pH 7; assay type: physicochemical
[4] = Tmax in beagle dog at 1 mg/kg, po after 24 hrs by LC-MS-MS analysis; assay type: ADME, organism-based, Canis lupus familiaris; conditions: in vivo
Summary of the method: (§1)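 Dogs received a single oral dose of 1 mg/kg (n = 2). Parameters are averages and Tmax is the median. Plasma was sampled at 8 h post-dose, among other times. Bioavailability is referenced to the 1 mg/kg iv dose (n = 2).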

[5] = Cmax in beagle dog at 1 mg/kg, po after 24 hrs by LC-MS-MS analysis; assay type: ADME, organism-based, Canis lupus familiaris; parameters: route oral, dose 1 mg/kg, time 24 hrs; conditions: in vivo; summary of the method: as §1
[6] = Tmax in Wistar rat at 10 mg/kg, po after 24 hrs by LC-MS-MS analysis; assay type: ADME, organism-based; conditions: in vivo
Summary of the method: (§2)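 Rats received a single oral dose of 10 mg/kg (n = 3). Parameters are averages and Tmax is the median. Plasma was sampled at 8 h post-dose, among other times. Bioavailability is referenced to the 1 mg/kg iv dose (n = 2).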

[7] = Volume of distribution at steady state in Wistar rat at 1 mg/kg, iv after 24 hrs by LC-MS-MS analysis; assay type: ADME, organism-based; conditions: in vivo, read-out: Vdss
Summary of the method: (§3)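 Single intravenous dose of 1 mg/kg in rat and in dog, with n = 2 animals per species. Parameters are reported as averages. Blood clearance is plasma clearance corrected for blood/plasma partitioning and expressed as a fraction of liver blood flow.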

[8] = Oral bioavailability in Wistar rat at 10 mg/kg after 24 hrs by LC-MS-MS analysis; assay type: ADME, organism-based; conditions: in vivo; summary of the method: as §2
[9] = AUC (0 to infinity) in beagle dog at 1 mg/kg, iv after 24 hrs by LC-MS-MS analysis; assay type: ADME, organism-based, Canis lupus familiaris; parameters: route intravenous, dose 1 mg/kg, time 24 hrs; conditions: in vivo; summary of the method: as §3
[10] = AUC (0 to infinity) in Wistar rat at 1 mg/kg, iv after 24 hrs by LC-MS-MS analysis; assay type: ADME, organism-based; parameters: route intravenous, dose 1 mg/kg, time 24 hrs; conditions: in vivo; summary of the method: as §3
[11] = AUC (0 to last) in Wistar rat at 10 mg/kg, po after 24 hrs by LC-MS-MS analysis; assay type: ADME, organism-based; parameters: route oral, dose 10 mg/kg, time 24 hrs; conditions: in vivo; summary of the method: as §2
[12] = Volume of distribution at steady state in beagle dog at 1 mg/kg, iv after 24 hrs by LC-MS-MS analysis; assay type: ADME, organism-based, Canis lupus familiaris; conditions: in vivo, read-out: Vdss; summary of the method: as §3
[13] = Plasma concentration in Wistar rat at 10 mg/kg, po after 8 hrs by LC-MS-MS analysis; assay type: ADME, organism-based; summary of the method: as §2
[14] = Cmax in Wistar rat at 10 mg/kg, po after 24 hrs by LC-MS-MS analysis; assay type: ADME, organism-based; parameters: route oral, time 24 hrs, dose 10 mg/kg; conditions: in vivo; summary of the method: as §2
[15] = AUC (0 to last) in beagle dog at 1 mg/kg, po after 24 hrs by LC-MS-MS analysis; assay type: ADME, organism-based, Canis lupus familiaris; parameters: route oral, time 24 hrs, dose 1 mg/kg; conditions: in vivo; summary of the method: as §1
[16] = Plasma concentration in beagle dog at 1 mg/kg, po after 8 hrs by LC-MS-MS analysis; assay type: ADME, organism-based, Canis lupus familiaris; summary of the method: as §1
[17] = Oral bioavailability in beagle dog at 1 mg/kg after 24 hrs by LC-MS-MS analysis; assay type: ADME, organism-based, Canis lupus familiaris; conditions: in vivo; summary of the method: as §1
[18] = physchem; conditions: octanol/water, pH 7.4
[19] = physchem
[20] = Plasma concentration in DBA/1 mouse plasma at 30 mg/kg, po administered as single dose measured after 24 hrs; assay type: ADME, organism-based
Summary of the method: (§4)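 Naive male DBA/1 mice received one oral dose within the 1–100 mg/kg range, alongside a vehicle group. Compound plasma concentration was measured at 0.5, 6 or 24 h post-dose, with n = 3–5 per dose group. Values are mean + SEM, and the limit of quantification was 1.52 ng/mL.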

[21] = Cmax in DBA/1 mouse plasma at 1 mg/kg, po administered as single dose measured after 0.5 hrs; assay type: ADME, organism-based; parameters: route oral, time 0.5 hrs, dose 1 mg/kg; summary of the method: as §4
[22] = Plasma concentration in DBA/1 mouse plasma at 100 mg/kg, po administered as single dose measured after 24 hrs; assay type: ADME, organism-based; summary of the method: as §4
[23] = Tmax in DBA/1 mouse at 1 to 100 mg/kg, po administered as single dose measured after 0.5 to 24 hrs; assay type: ADME, organism-based; conditions: in vivo, dose 1-100 mg/kg, time 0.5-24 hrs; summary of the method: as §4
[24] = Drug level in plasma of DBA/1 mouse at 1 to 100 mg/kg, po administered as single dose measured after 0.5 to 24 hrs; assay type: ADME, organism-based; conditions: in vivo, dose 1-100 mg/kg, time 0.5-24 hrs; summary of the method: as §4
[25] = Cmax in DBA/1 mouse plasma at 100 mg/kg, po administered as single dose measured after 0.5 hrs; assay type: ADME, organism-based; parameters: route oral, dose 100 mg/kg, time 0.5 hrs; summary of the method: as §4

Which solubility [1] does the source give for `CN(C)C(=O)[C@H]1CN(C2CCCCC2)CC[C@@H]1NC(=O)c1cc(-c2ccc(F)cc2F)on1` (racemic) here?
Its solubility is 569 µg/mL (≈ 1240 µM).

What about the solubility [2] of the same molecule?
The solubility was 652 µg/mL (≈ 1420 µM).

What about the solubility [3] of the same molecule?
The solubility was 192 µg/mL (≈ 417 µM).

Which Tmax [4] does the source give for `Cl.O=C(N[C@H]1CCN(CC2CC2)C[C@@H]1C(=O)NC1(c2ncccn2)CC1)c1cc(-c2ccc(F)cc2F)on1` here?
The Tmax was 90 min.

And the Cmax [5]?
The Cmax was 314 ng/mL.

And the Tmax [6]?
Its Tmax is 30 min.

What about the Vd [7] of the same molecule?
The Vd was 3.6 L/kg.

What about the bioavailability [8] of the same molecule?
The bioavailability was 35%.

What about the AUC [9] of the same molecule?
Its AUC is 5940 ng·h/mL.

What about the AUC [10] of the same molecule?
The AUC was 238 ng·h/mL.

What about the AUClast [11] of the same molecule?
Its AUClast is 827 ng·h/mL.

What about the Vd [12] of the same molecule?
The Vd was 1.6 L/kg.

What about the concentration at 8 h [13] of the same molecule?
Its concentration at 8 h is 18.3 ng/mL.

And the Cmax [14]?
Its Cmax is 600 ng/mL.

And the AUClast [15]?
Its AUClast is 3620 ng·h/mL.

And the concentration at 8 h [16]?
The concentration at 8 h was 185 ng/mL.

And the bioavailability [17]?
The bioavailability was 61%.

Which logD [18] does the source give for `O=C(N[C@H]1CCN(C2CCCCC2)C[C@@H]1C(=O)NCc1ccccc1)c1cc(-c2ccc(F)cc2F)on1` here?
The logD was over 4.1.

For `O=C(N[C@H]1CCN(C2CCC2)C[C@@H]1C(=O)NC1(c2ncccn2)CC1)c1cc(-c2ccc(F)cc2F)on1`, which logD [18] is on record?
Its logD is 2.9.

And the pKa [19]?
Its pKa is 7.4.

Which logD [18] does the source give for `C[C@@H](NC(=O)[C@H]1CN(C2CCCCC2)CC[C@@H]1NC(=O)c1cc(-c2ccc(F)cc2F)on1)c1ccccc1` here?
The logD was over 4.1.

With `O=C(N[C@H]1CCN(CC2CCC2)C[C@@H]1C(=O)NC1(c2ncccn2)CC1)c1cc(-c2ccc(F)cc2F)on1` as the molecule, how does the logD [18] read?
Its logD is 3.1.

What about the pKa [19] of the same molecule?
Its pKa is 7.7.

What does the source list for `O=C(N[C@H]1CCN(CC2CC2)C[C@@H]1C(=O)NC1(c2ncccn2)CC1)c1cc(-c2ccc(F)cc2F)on1`?
concentration at 24 h [20]: < 1.52 ng/mL; logD [18]: 2.5; solubility [1]: 513 µg/mL (≈ 982 µM); Cmax [21]: 6 ng/mL; solubility [2]: > 880 µg/mL; concentration at 24 h [22]: 14 ng/mL; solubility [3]: 374 µg/mL (≈ 716 µM); Tmax [23]: 30 min; pKa [19]: 7.7; Drug uptake [24]: Dose-dependent effect; Cmax [25]: 4280 ng/mL

For `COCCN1CC[C@H](NC(=O)c2cc(-c3ccc(F)cc3F)on2)[C@@H](C(=O)NC2(c3ncccn3)CC2)C1`, which logD [18] is on record?
The logD was 1.9.

And the pKa [19]?
The pKa was 6.7.

What does the source list for `CC(C)N1CC[C@H](NC(=O)c2cc(-c3ccc(F)cc3F)on2)[C@@H](C(=O)NC2(c3ncccn3)CC2)C1`?
logD [18]: 1.8; pKa [19]: 8

Which logD [18] does the source give for `O=C(N[C@H]1CCN(CC2(F)CC2)C[C@@H]1C(=O)NC1(c2ncccn2)CC1)c1cc(-c2ccc(F)cc2F)on1` here?
Its logD is 2.7.

What about the pKa [19] of the same molecule?
The pKa was 6.2.

Which results are given for `CCN1CC[C@H](NC(=O)c2cc(-c3ccc(F)cc3F)on2)[C@@H](C(=O)NC2(c3ncccn3)CC2)C1`?
logD [18]: 1.8; pKa [19]: 7.6

What does the source list for `O=C(N[C@H]1CCN(C2CC2)C[C@@H]1C(=O)NC1(c2ncccn2)CC1)c1cc(-c2ccc(F)cc2F)on1`?
logD [18]: 2.4; pKa [19]: 6.1

With `O=C(N[C@H]1CCN(C2CCCCC2)C[C@@H]1C(=O)NC1(c2ncccn2)CC1)c1cc(-c2ccc(F)cc2F)on1` as the molecule, how does the logD [18] read?
Its logD is 2.9.

For `O=C(N[C@H]1CCN(C2CC(F)(F)C2)C[C@@H]1C(=O)NC1(c2ncccn2)CC1)c1cc(-c2ccc(F)cc2F)on1`, which logD [18] is on record?
Its logD is 2.9.

What about the pKa [19] of the same molecule?
Its pKa is 5.2.

What does the source list for `CCCN1CC[C@H](NC(=O)c2cc(-c3ccc(F)cc3F)on2)[C@@H](C(=O)NC2(c3ncccn3)CC2)C1`?
logD [18]: 2.5; pKa [19]: 7.6

With `CC(C)(NC(=O)[C@H]1CN(C2CCCCC2)CC[C@@H]1NC(=O)c1cc(-c2ccc(F)cc2F)on1)c1ccccn1` as the molecule, how does the logD [18] read?
Its logD is 3.8.

For `O=C(NC1CCN(C2CCCCC2)CC1)c1noc(-c2ccc(F)cc2F)n1`, which logD [18] is on record?
The logD was 1.6.

With `O=C(N[C@H]1CCN(C2CCCCC2)C[C@@H]1C(=O)NC1(c2ccccn2)CC1)c1cc(-c2ccc(F)cc2F)on1` as the molecule, how does the logD [18] read?
The logD was over 3.8.

What does the source list for `C[C@@H](NC(=O)[C@H]1CN(C2CCCCC2)CC[C@@H]1NC(=O)c1cc(-c2ccc(F)cc2F)on1)c1ccccn1`?
logD [18]: 3.9; solubility [1]: 38 µg/mL (≈ 70.7 µM); solubility [2]: > 910 µg/mL; solubility [3]: 4 µg/mL (≈ 7.44 µM)

Which solubility [1] does the source give for `O=C(NC1CCN(C2CCCCC2)CC1)c1cc(-c2ccc(F)cc2F)on1` here?
Its solubility is 144 µg/mL (≈ 370 µM).

And the solubility [2]?
Its solubility is 196 µg/mL (≈ 503 µM).

And the solubility [3]?
Its solubility is 15 µg/mL (≈ 38.5 µM).

For `O=C(N[C@H]1CCNC[C@@H]1C(=O)NC1(c2ncccn2)CC1)c1cc(-c2ccc(F)cc2F)on1`, which logD [18] is on record?
Its logD is 0.6.

And the pKa [19]?
Its pKa is 8.1.

For `O=C(N[C@H]1CCN(CCCF)C[C@@H]1C(=O)NC1(c2ncccn2)CC1)c1cc(-c2ccc(F)cc2F)on1`, which logD [18] is on record?
Its logD is 2.2.

What about the pKa [19] of the same molecule?
The pKa was 6.8.

Which results are given for `CC(=O)N1CC[C@H](NC(=O)c2cc(-c3ccc(F)cc3F)on2)[C@@H](C(=O)NC2(c3ncccn3)CC2)C1`?
logD [18]: 1.6; pKa [19]: < 2

For `CN1CC[C@H](NC(=O)c2cc(-c3ccc(F)cc3F)on2)[C@@H](C(=O)NC2(c3ncccn3)CC2)C1`, which logD [18] is on record?
Its logD is 1.7.

And the pKa [19]?
Its pKa is 7.3.
